Experimental data taken from ChEMBL document CHEMBL5724801, “EUbOPEN Chemogenomics Library - Multiplex” (2024).
Where “and” joins values, the source holds several entries; their conditions need not be identical. Identical values can stand only once.

Test system: U2OS
Test: Multiplex assay against U2OS
Format: toxicity, cell-based
Conditions: human
Procedure, shortened: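 Hoechst33342, BioTracker Green Microtubule Cytoskeleton Dye, MitoTracker Red and Annexin V Alexa Fluor 680 were added to live cells at seeding, and imaging on a CQ1 microscope at 37°C and 5% CO2 followed compound addition. Gating by CellPathfinder machine learning separated cells into Hoechst high-intensity objects or normal cells, then normal cells into healthy, pyknosed or fragmented nuclei, then pyknosed cells into mitotic or apoptotic. Per cents of healthy-nucleus cells are reported for the tubulin, mitochondrial-mass and membrane-permeability phenotypes.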

[1] = 12 h, 1 µM, compound concentration 1 uM
[2] = 12 h, 10 µM, compound concentration 10 uM
[3] = 24 h, 1 µM, compound concentration 1 uM
[4] = 24 h, 10 µM, compound concentration 10 uM
[5] = 48 h, 1 µM, compound concentration 1 uM
[6] = 48 h, 10 µM, compound concentration 10 uM

O=C(Nc1cc(-c2ccccc2)nn1-c1ccccc1F)c1ccc([N+](=O)[O-])cc1
Population Apoptotic (%) [1]: 86% and 91% | Population Fragmented Nuclei (%) [1]: 25% and 14% | Population Healthy Nuclei (%) [1]: 66% and 78% | Population Hoechst High Intensity Objects (%) [1]: 4% and 1% | Population Membrane Permeable-Phenotype (%) [1]: 10% and 9% | Population Mitochondria Different-Phenotype (%) [1]: 4% | Population Mitotic Cells (%) [1]: 13% and 8% | Population Normal (%) [1]: 95% and 98% | Population Pyknosed Nuclei (%) [1]: 8% and 6% | Population Tubulin-Different-Phenotype (%) [1]: 4% and 9% | Total Cell Count [1]: 293 and 182 | Population Apoptotic (%) [2]: 66% and 94% | Population Fragmented Nuclei (%) [2]: 30% and 12% | Population Healthy Nuclei (%) [2]: 60% and 73% | Population Hoechst High Intensity Objects (%) [2]: 3% and 0% | Population Membrane Permeable-Phenotype (%) [2]: 11% | Population Mitochondria Different-Phenotype (%) [2]: 5% and 8% | Population Normal (%) [2]: 96% and 100% | Population Pyknosed Nuclei (%) [2]: 9% and 13% | Population Tubulin-Different-Phenotype (%) [2]: 7% and 6% | Total Cell Count [2]: 293 and 134 | Population Apoptotic (%) [3]: 91% and 100% | Population Fragmented Nuclei (%) [3]: 24% and 15% | Population Healthy Nuclei (%) [3]: 68% and 76% | Population Hoechst High Intensity Objects (%) [3]: 3% and 1% | Population Membrane Permeable-Phenotype (%) [3]: 6% and 9% | Population Mitochondria Different-Phenotype (%) [3]: 4% and 5% | Population Mitotic Cells (%) [3]: 8% and 0% | Population Normal (%) [3]: 96% and 98% | Population Pyknosed Nuclei (%) [3]: 7% and 8% | Population Tubulin-Different-Phenotype (%) [3]: 5% and 6% | Total Cell Count [3]: 342 and 226 | Population Apoptotic (%) [4]: 91% and 100% | Population Fragmented Nuclei (%) [4]: 25% and 14% | Population Healthy Nuclei (%) [4]: 64% and 76% | Population Hoechst High Intensity Objects (%) [4]: 1% and 0% | Population Membrane Permeable-Phenotype (%) [4]: 7% and 11% | Population Mitochondria Different-Phenotype (%) [4]: 3% and 8% | Population Mitotic Cells (%) [4]: 8% and 0% | Population Normal (%) [4]: 98% and 99% | Population Pyknosed Nuclei (%) [4]: 9% | Population Tubulin-Different-Phenotype (%) [4]: 5% and 8% | Total Cell Count [4]: 353 and 164 | Population Apoptotic (%) [5]: 89% and 90% | Population Fragmented Nuclei (%) [5]: 17% and 12% | Population Healthy Nuclei (%) [5]: 73% and 79% | Population Hoechst High Intensity Objects (%) [5]: 2% and 1% | Population Membrane Permeable-Phenotype (%) [5]: 9% and 6% | Population Mitochondria Different-Phenotype (%) [5]: 5% and 4% | Population Mitotic Cells (%) [5]: 10% | Population Normal (%) [5]: 97% and 98% | Population Pyknosed Nuclei (%) [5]: 8% | Population Tubulin-Different-Phenotype (%) [5]: 5% | Total Cell Count [5]: 475 and 371 | Population Apoptotic (%) [6]: 81% and 89% | Population Fragmented Nuclei (%) [6]: 20% and 10% | Population Healthy Nuclei (%) [6]: 67% and 76% | Population Hoechst High Intensity Objects (%) [6]: 2% | Population Membrane Permeable-Phenotype (%) [6]: 8% and 11% | Population Mitochondria Different-Phenotype (%) [6]: 4% and 8% | Population Mitotic Cells (%) [6]: 18% and 10% | Population Normal (%) [6]: 97% | Population Pyknosed Nuclei (%) [6]: 12% and 13% | Population Tubulin-Different-Phenotype (%) [6]: 6% and 8% | Total Cell Count [6]: 445 and 226

CN(C)C/C=C/C(=O)Nc1ccc(C(=O)N2CCCC(Nc3ncc(Cl)c(-c4c[nH]c5ccccc45)n3)C2)cc1 (stereo not drawn)
Population Apoptotic (%) [1]: 77% and 83% | Population Fragmented Nuclei (%) [1]: 31% and 18% | Population Healthy Nuclei (%) [1]: 60% and 77% | Population Hoechst High Intensity Objects (%) [1]: 2% and 0% | Population Membrane Permeable-Phenotype (%) [1]: 5% and 6% | Population Mitochondria Different-Phenotype (%) [1]: 3% and 5% | Population Mitotic Cells (%) [1]: 22% and 16% | Population Normal (%) [1]: 97% and 99% | Population Pyknosed Nuclei (%) [1]: 8% and 4% | Population Tubulin-Different-Phenotype (%) [1]: 4% and 8% | Total Cell Count [1]: 228 and 139 | Population Apoptotic (%) [2]: 80% and 75% | Population Fragmented Nuclei (%) [2]: 31% and 25% | Population Healthy Nuclei (%) [2]: 47% and 54% | Population Hoechst High Intensity Objects (%) [2]: 5% and 2% | Population Membrane Permeable-Phenotype (%) [2]: 33% and 23% | Population Mitochondria Different-Phenotype (%) [2]: 40% and 42% | Population Mitotic Cells (%) [2]: 20% and 25% | Population Normal (%) [2]: 94% and 97% | Population Pyknosed Nuclei (%) [2]: 20% | Population Tubulin-Different-Phenotype (%) [2]: 49% and 37% | Total Cell Count [2]: 233 and 121 | Population Apoptotic (%) [3]: 93% and 100% | Population Fragmented Nuclei (%) [3]: 34% and 21% | Population Healthy Nuclei (%) [3]: 53% and 67% | Population Hoechst High Intensity Objects (%) [3]: 2% and 0% | Population Membrane Permeable-Phenotype (%) [3]: 7% and 8% | Population Mitochondria Different-Phenotype (%) [3]: 2% | Population Mitotic Cells (%) [3]: 6% and 0% | Population Normal (%) [3]: 97% and 99% | Population Pyknosed Nuclei (%) [3]: 11% | Population Tubulin-Different-Phenotype (%) [3]: 6% and 5% | Total Cell Count [3]: 271 and 164 | Population Apoptotic (%) [4]: 87% and 97% | Population Fragmented Nuclei (%) [4]: 39% and 31% | Population Healthy Nuclei (%) [4]: 35% | Population Hoechst High Intensity Objects (%) [4]: 9% and 5% | Population Membrane Permeable-Phenotype (%) [4]: 22% and 21% | Population Mitochondria Different-Phenotype (%) [4]: 33% and 28% | Population Mitotic Cells (%) [4]: 12% and 2% | Population Normal (%) [4]: 90% and 94% | Population Pyknosed Nuclei (%) [4]: 25% and 32% | Population Tubulin-Different-Phenotype (%) [4]: 29% and 17% | Total Cell Count [4]: 239 and 135 | Population Apoptotic (%) [5]: 94% and 96% | Population Fragmented Nuclei (%) [5]: 29% and 10% | Population Healthy Nuclei (%) [5]: 60% and 77% | Population Hoechst High Intensity Objects (%) [5]: 3% | Population Membrane Permeable-Phenotype (%) [5]: 10% and 3% | Population Mitochondria Different-Phenotype (%) [5]: 3% | Population Mitotic Cells (%) [5]: 5% and 3% | Population Normal (%) [5]: 96% | Population Pyknosed Nuclei (%) [5]: 10% and 12% | Population Tubulin-Different-Phenotype (%) [5]: 5% and 3% | Total Cell Count [5]: 339 and 221 | Population Apoptotic (%) [6]: 100% | Population Fragmented Nuclei (%) [6]: 50% | Population Healthy Nuclei (%) [6]: 17% and 18% | Population Hoechst High Intensity Objects (%) [6]: 15% and 9% | Population Membrane Permeable-Phenotype (%) [6]: 47% and 26% | Population Mitochondria Different-Phenotype (%) [6]: 27% and 19% | Population Mitotic Cells (%) [6]: 0% | Population Normal (%) [6]: 84% and 90% | Population Pyknosed Nuclei (%) [6]: 32% and 31% | Population Tubulin-Different-Phenotype (%) [6]: 38% and 23% | Total Cell Count [6]: 251 and 157

Cc1c(Cc2ccc3ccccc3n2)c2cc(F)ccc2n1CC(=O)O [TIMAPIPRANT]
Population Apoptotic (%) [1]: 84% and 83% | Population Fragmented Nuclei (%) [1]: 21% and 22% | Population Healthy Nuclei (%) [1]: 69% and 70% | Population Hoechst High Intensity Objects (%) [1]: 2% and 1% | Population Membrane Permeable-Phenotype (%) [1]: 3% and 4% | Population Mitochondria Different-Phenotype (%) [1]: 1% and 4% | Population Mitotic Cells (%) [1]: 16% | Population Normal (%) [1]: 97% and 98% | Population Pyknosed Nuclei (%) [1]: 8% and 6% | Population Tubulin-Different-Phenotype (%) [1]: 1% and 3% | Population Apoptotic (%) [2]: 75% and 68% | Population Fragmented Nuclei (%) [2]: 30% and 12% | Population Healthy Nuclei (%) [2]: 62% and 75% | Population Hoechst High Intensity Objects (%) [2]: 2% and 0% | Population Membrane Permeable-Phenotype (%) [2]: 4% and 6% | Population Mitochondria Different-Phenotype (%) [2]: 1% and 3% | Population Mitotic Cells (%) [2]: 25% and 31% | Population Normal (%) [2]: 97% and 99% | Population Pyknosed Nuclei (%) [2]: 6% and 12% | Population Tubulin-Different-Phenotype (%) [2]: 2% and 3% | Total Cell Count [2]: 244 and 132 | Population Apoptotic (%) [3]: 96% and 100% | Population Fragmented Nuclei (%) [3]: 18% and 19% | Population Healthy Nuclei (%) [3]: 73% | Population Hoechst High Intensity Objects (%) [3]: 1% | Population Membrane Permeable-Phenotype (%) [3]: 6% and 7% | Population Mitochondria Different-Phenotype (%) [3]: 3% and 2% | Population Mitotic Cells (%) [3]: 3% and 0% | Population Normal (%) [3]: 98% | Population Pyknosed Nuclei (%) [3]: 7% | Population Tubulin-Different-Phenotype (%) [3]: 4% and 3% | Population Apoptotic (%) [4]: 94% and 72% | Population Fragmented Nuclei (%) [4]: 26% and 18% | Population Healthy Nuclei (%) [4]: 66% and 74% | Population Hoechst High Intensity Objects (%) [4]: 1% and 0% | Population Membrane Permeable-Phenotype (%) [4]: 6% and 8% | Population Mitochondria Different-Phenotype (%) [4]: 2% | Population Normal (%) [4]: 98% and 100% | Population Pyknosed Nuclei (%) [4]: 6% and 7% | Population Tubulin-Different-Phenotype (%) [4]: 3% | Total Cell Count [4]: 278 and 152 | Population Apoptotic (%) [5]: 88% and 90% | Population Fragmented Nuclei (%) [5]: 16% and 22% | Population Healthy Nuclei (%) [5]: 77% and 71% | Population Hoechst High Intensity Objects (%) [5]: 1% and 2% | Population Membrane Permeable-Phenotype (%) [5]: 4% and 12% | Population Mitochondria Different-Phenotype (%) [5]: 3% and 5% | Population Mitotic Cells (%) [5]: 11% and 10% | Population Normal (%) [5]: 98% and 97% | Population Pyknosed Nuclei (%) [5]: 6% | Population Tubulin-Different-Phenotype (%) [5]: 3% and 6% | Population Apoptotic (%) [6]: 100% and 92% | Population Fragmented Nuclei (%) [6]: 19% and 13% | Population Healthy Nuclei (%) [6]: 74% and 80% | Population Hoechst High Intensity Objects (%) [6]: 0% and 2% | Population Membrane Permeable-Phenotype (%) [6]: 3% and 5% | Population Mitochondria Different-Phenotype (%) [6]: 1% and 3% | Population Mitotic Cells (%) [6]: 0% and 7% | Population Normal (%) [6]: 99% and 97% | Population Pyknosed Nuclei (%) [6]: 6% | Population Tubulin-Different-Phenotype (%) [6]: 1% and 3% | Total Cell Count [6]: 392 and 204
